Assay results from ChEMBL document CHEMBL1132723, “Potent 1,3-disubstituted-9H-pyrido[3,4-b]indoles as new lead compounds in antifilarial chemotherapy” (1999).
Several values for one entry are separate records, joined by “and”; a condition that tells them apart may be missing. Equal entries are not always repeated.

Tests used:
Acanthocheilonema viteae [1] = assay: In vivo anti-filarial (microfilaricidal) activity at an ip dose of 50 mg/kg (for 5 days) against A. viteae in Mastomys coucha.; assay type: functional; details: route intraperitoneal
Summary of the method: (§1)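 Acanthocheilonema viteae infection in Mastomys coucha; compounds given as fine suspensions in 1% Tween 80 for 5 consecutive days, 50 mg/kg ip and/or 200 mg/kg orally. Micro- and macrofilaricidal action and sterilisation of surviving female worms were scored. Two to three animals per dose level, with at least two replicate experiments.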

Acanthocheilonema viteae [2] = assay: In vivo anti-filarial (macrofilaricidal) activity at an ip dose of 50 mg/kg (for 5 days) against A. viteae in Mastomys coucha.; assay type: functional; details: route intraperitoneal
Summary of the method: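 Infected *Mastomys coucha* were dosed for 5 consecutive days, either 50 mg/kg ip or 200 mg/kg orally. Compounds were given as fine suspensions in 1% Tween 80. Each dose level used two to three animals, with at least two replicates to confirm activity. Micro- and macrofilaricidal action was scored by the cited earlier method.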

Acanthocheilonema viteae [3] = assay: Antifilarial activity as percent of surviving A. viteae in Mastomys coucha sterlized after an intraperitoneal dose of 50 mg/kg (for 5 days).; assay type: functional; summary of the method: as §1
Acanthocheilonema viteae [4] = assay: In vivo anti-filarial (mif-macrofilaricidal) activity at an oral dose of 200 mg/kg (for 5 days) against A. viteae in Mastomys coucha
Rattus norvegicus [5] = assay: (§2) In vivo anti-filarial (maf-macrofilaricidal) activity at an ip dose of 30 mg/kg (for 5 days) against Litomosoides carinii in cotton rats; assay type: functional; details: route intraperitoneal
Summary of the method: (§3)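 They received 30 mg/kg ip for 5 consecutive days as a 1% Tween 80 suspension. Blood microfilariae were counted before treatment and then weekly until day 42. Animals were then killed and adult worm condition scored.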

Mus musculus [6] = assay: Antifilarial activity evaluated as percent of surviving Brugia malayi that were sterlized after an ip dose of 50 mg/kg (for 5 days); assay type: functional; details: route intraperitoneal
Summary of the method: (§4)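 Male Mastomys, 6 weeks old, each inoculated with 50 infective Brugia malayi larvae recovered from infected Aedes aegypti. Screening followed the A. viteae protocol, with a 1% Tween 80 suspension for 5 days at 50 mg/kg ip or 250 mg/kg orally. Micro- and macrofilaricidal action and sterilisation of surviving females were scored. Two to three animals per dose.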

Rattus norvegicus [7] = assay: Antifilarial activity evaluated as percent of surviving Litomosoides carinii in cotton rats that were sterlized after an ip dose of 30 mg/kg (for 5 days); assay type: functional; details: route intraperitoneal
Summary of the method: (§5)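 Cotton rats (Sigmodon hispidus), 6 weeks old, infected with Litomosoides carinii through the mite vector Liponyssus bacoti. Animals with ≥250 microfilariae/5 mm blood were used. Dosed 30 mg/kg ip for 5 consecutive days as a 1% Tween 80 suspension. Blood microfilariae were checked before treatment and weekly until day 42, when animals were killed and adult male and female worms examined.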

Acanthocheilonema viteae [8] = assay: In vivo anti-filarial (mif-microfilaricidal) activity at an ip dose of 200 mg/kg (for 5 days) against A. viteae in Mastomys coucha
Rattus norvegicus [9] = assay: In vivo anti-filarial (mif-microfilaricidal) activity at an ip dose of 30 mg/kg (for 5 days) against Litomosoides carinii in cotton rats; assay type: functional; details: route intraperitoneal; summary of the method: as §3
Mus musculus [10] = assay: In vivo anti-filarial (mif-microfilaricidal) activity at an po dose of 250 mg/kg (for 5 days) against Brugia malayi; assay type: functional; summary of the method: as §4
Mus musculus [11] = assay: In vivo anti-filarial (maf-macrofilaricidal) activity at an po dose of 250 mg/kg (for 5 days) against Brugia malayi; assay type: functional
Summary of the method: (§6)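 Male *Mastomys* infected at 6 weeks old with *B. malayi* larvae were dosed for 5 days, 50 mg/kg ip or 250 mg/kg orally, as a 1% Tween 80 suspension. Screening followed the *A. viteae* scheme. Micro- and macrofilaricidal action and sterilization of surviving female worms were scored. Each dose used two to three animals, with at least duplicate confirmation.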

Mus musculus [12] = assay: In vivo anti-filarial (mif-microfilaricidal) activity at an ip dose of 50 mg/kg (for 5 days) against Brugia malayi; assay type: functional; details: route intraperitoneal; summary of the method: as §6
Mus musculus [13] = assay: In vivo anti-filarial (maf-macrofilaricidal) activity at an ip dose of 50 mg/kg (for 5 days) against Brugia malayi; assay type: functional; details: route intraperitoneal; summary of the method: as §6
Rattus norvegicus [14] = assay: as §2; assay type: functional; details: route intraperitoneal; summary of the method: as §5; remark: listed apart in the source
Mus musculus [15] = assay: In vivo anti-filarial (mif-microfilaricidal) activity at an oral dose of 200 mg/kg (for 5 days) against A. viteae in Mastomys coucha; assay type: functional; summary of the method: as §1
Acanthocheilonema viteae [16] = assay: In vivo anti-filarial (maf-macrofilaricidal) activity at an oral dose of 200 mg/kg (for 5 days) against A. viteae in Mastomys coucha
Rattus norvegicus [17] = assay: In vivo anti-filarial (mif-microfilaricidal) activity at an ip dose of 75 mg/kg (for 5 days) against Litomosoides carinii in cotton rats; assay type: functional; details: route intraperitoneal
Mus musculus [18] = assay: In vivo anti-filarial (mif-microfilaricidal) activity at an ip dose of 100 mg/kg (for 5 days) against Brugia malayi; assay type: functional; details: route intraperitoneal
Mus musculus [19] = assay: In vivo anti-filarial (maf-macrofilaricidal) activity at an ip dose of 100 mg/kg (for 5 days) against Brugia malayi; assay type: functional; details: route intraperitoneal

Structure (SMILES) | Activity (Acanthocheilonema viteae [1]) [%] | Activity (Acanthocheilonema viteae [2]) [%] | Activity (Acanthocheilonema viteae [3]) [%] | also measured
COC(=O)c1cc2c([nH]c3ccccc32)c(-c2cccc(Br)c2)n1 | 0 | 84 | 100 | –
COC(=O)c1cc2c([nH]c3ccccc32)c(-c2cccc(Cl)c2)n1 | 0 | 81 | – | –
Cc1ccc(-c2[nH]c(CO)cc3c4ccccc4nc2-3)cc1 | 0 | 0 | 40 | –
COC(=O)c1cc2c([nH]c3ccccc32)c(-c2ccsc2)n1 | 0 | 60 | – | –
COC(=O)C1Cc2c([nH]c3ccccc23)C(c2ccc(F)cc2)N1 (stereo not given) | 0 | 25 | – | –
NC(=O)c1cc2c([nH]c3ccccc32)c(-c2ccsc2)n1 | 0 | 89 | – | –
COC(=O)C1Cc2c([nH]c3ccccc23)C(c2ccc(C)cc2)N1 (stereo not given) | 0 | 90 | – | –
OCc1cc2c([nH]c3ccccc32)c(-c2ccc(Cl)cc2)n1 | 76 | 56 | 75 | Activity (Acanthocheilonema viteae [4]): 94%; Activity (Rattus norvegicus [5]): 95%; Activity (Mus musculus [6]): 85%; Activity (Rattus norvegicus [7]): 0%; Activity (Acanthocheilonema viteae [8]): 0%; Activity (Rattus norvegicus [9]): 29%; Activity (Mus musculus [10]): 0%; Activity (Mus musculus [11]): 56% and 69%; Activity (Mus musculus [12]): 0%; Activity (Mus musculus [13]): 62%
COC(=O)c1cc2c([nH]c3ccccc32)c(-c2ccccc2F)n1 | 0 | 44 | – | –
COC(=O)C1Cc2c([nH]c3ccccc23)C(c2ccsc2)N1 (stereo not given) | 0 | 57 | – | –
COC(=O)c1cc2c([nH]c3ccccc32)c(-c2ccccc2Cl)n1 | 0 | 94 | – | –
NC(=O)c1cc2c([nH]c3ccccc32)c(-c2ccc(Cl)cc2)n1 | 0 | 0 | 60 | –
COC(=O)C1Cc2c([nH]c3ccccc23)C(c2ccc(Cl)cc2)N1 (stereo not given) | 94 | 39 | 100 | –
COC(=O)c1cc2c([nH]c3ccccc32)c(-c2cccs2)n1 | 62 | 45 | 0 | –
OCc1cc2c([nH]c3ccccc32)c(-c2ccc(F)cc2)n1 | 0 | 75 | – | –
NC(=O)c1cc2c([nH]c3ccccc32)c(-c2cccc(Cl)c2)n1 | 84 | 0 | 50 | –
NC(=O)c1cc2c([nH]c3ccccc32)c(-c2cccs2)n1 | 93 | 0 | – | –
COC(=O)C1Cc2c([nH]c3ccccc23)C(c2cccc(Br)c2)N1 (stereo not given) | 90 | 0 | – | –
COC(=O)c1cc2c([nH]c3ccccc32)c(-c2ccc(C)cc2)n1 | 0 | 100 | – | –
NNC(=O)c1cc2c([nH]c3ccccc32)c(-c2ccsc2)n1 | 91 | 0 | – | –
COC(=O)C1Cc2c([nH]c3ccccc23)C(c2cccc(Cl)c2)N1 (stereo not given) | 0 | 50 | – | –
COC(=O)C1Cc2c([nH]c3ccccc23)C(c2ccccc2Cl)N1 (stereo not given) | 0 | 93 | – | Activity (Rattus norvegicus [14]): 20%; Activity (Mus musculus [15]): 0%; Activity (Rattus norvegicus [7]): 88%; Activity (Rattus norvegicus [9]): 0%; Activity (Acanthocheilonema viteae [16]): 0%
COC(=O)c1cc2c([nH]c3ccccc32)c(-c2ccc(F)cc2)n1 | 0 | 56 | 67 | –
NC(=O)c1cc2c([nH]c3ccccc32)c(-c2ccccc2Cl)n1 | 44 | 86 | 100 | –
NC(=O)c1cc2c([nH]c3ccccc32)c(-c2cccc(Br)c2)n1 | 0 | 69 | – | –
CCN(CC)C(=O)N1CCN(C)CC1.O=C(O)CC(O)(CC(=O)O)C(=O)O [DIETHYLCARBAMAZINE CITRATE] | 90 | 0 | – | Activity (Rattus norvegicus [14]): 0%; Activity (Rattus norvegicus [17]): 90%; Activity (Mus musculus [18]): 90%; Activity (Mus musculus [19]): 0%
